Assay results: BindingDB's records for doi:10.1016/j.ejmech.2016.05.060 (Xi'An Jiaotong University, 2016)

Experiments:
[1] = molecular target: T1, M-phase inducer phosphatase 2 (Homo sapiens, UniProt P30305); assay: Inhibition of human recombinant GST-tagged CDC25B assessed as reduction in dephosphorylation of florigenic phosphatase substrate preincubated for 1 hr followed by substrate addition measured after 1 hr by fluorescence assay
T1 sequence (P30305 whole entry): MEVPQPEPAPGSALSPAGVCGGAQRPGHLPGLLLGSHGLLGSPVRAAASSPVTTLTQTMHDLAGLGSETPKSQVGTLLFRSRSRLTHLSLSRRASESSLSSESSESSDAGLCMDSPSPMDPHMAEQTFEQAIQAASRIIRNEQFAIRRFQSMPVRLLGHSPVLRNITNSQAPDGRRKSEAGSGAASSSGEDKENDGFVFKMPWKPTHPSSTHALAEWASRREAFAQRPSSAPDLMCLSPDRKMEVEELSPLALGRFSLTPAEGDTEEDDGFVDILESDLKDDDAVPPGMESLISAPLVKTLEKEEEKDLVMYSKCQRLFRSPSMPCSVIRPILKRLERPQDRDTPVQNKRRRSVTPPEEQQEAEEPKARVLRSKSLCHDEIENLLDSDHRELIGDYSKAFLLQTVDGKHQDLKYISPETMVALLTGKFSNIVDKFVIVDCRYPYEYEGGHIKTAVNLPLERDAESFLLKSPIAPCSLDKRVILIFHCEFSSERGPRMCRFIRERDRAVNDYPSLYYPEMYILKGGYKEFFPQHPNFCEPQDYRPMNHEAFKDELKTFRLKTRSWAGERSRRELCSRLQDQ
Summary of the method: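 Purified GST-CDC25B fusion protein was preincubated with compound for 1 h, then fluorescein diphosphate ([…]) was added. Fluorescence was read within the linear range of the reaction after 1 h at room temperature. Na₃VO₄ served as positive control and DMSO as negative control.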

[2] = molecular target: T2, Tyrosine-protein phosphatase non-receptor type 1 (Homo sapiens, UniProt P18031); assay: Inhibition of human recombinant GST-tagged PTP1B catalytic domain expressed in Escherichia coli BL21-Conden plus (DE3) using pNPP as substrate
T2 sequence (P18031 whole entry): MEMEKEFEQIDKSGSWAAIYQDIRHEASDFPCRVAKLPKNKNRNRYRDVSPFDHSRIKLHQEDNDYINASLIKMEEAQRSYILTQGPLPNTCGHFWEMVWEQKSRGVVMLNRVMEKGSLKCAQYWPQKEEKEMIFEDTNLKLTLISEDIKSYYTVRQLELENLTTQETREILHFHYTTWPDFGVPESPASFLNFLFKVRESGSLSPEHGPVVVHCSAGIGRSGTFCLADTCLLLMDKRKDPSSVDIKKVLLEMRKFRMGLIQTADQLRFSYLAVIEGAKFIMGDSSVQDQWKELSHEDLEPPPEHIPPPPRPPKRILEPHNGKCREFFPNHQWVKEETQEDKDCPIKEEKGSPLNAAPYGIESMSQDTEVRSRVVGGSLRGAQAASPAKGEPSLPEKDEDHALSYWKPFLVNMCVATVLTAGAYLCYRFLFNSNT

SMILES | IC50 [1] | IC50 [2]
CCOC(=O)c1c(C)[nH]c(/C=C2\S/C(=N\c3ccccc3F)N(c3ccccc3F)C2=O)c1C | 3660 nM | –
CCOC(=O)c1c(C)[nH]c(/C=C2\S/C(=N/O)N(C(C)C)C2=O)c1C | 5830 nM | –
[O]=[V]([OH])([OH])[OH] | 910 nM | –
CCOC(=O)c1c(C)[nH]c(/C=C2\S/C(=N\c3ccccc3)N(c3ccccc3)C2=O)c1C | – | 8.66 µM

Further lines, results first:

IC50 [1] | IC50 [2] | SMILES
3390 nM | 6.83 µM | CCOC(=O)c1c(C)[nH]c(/C=C2\S/C(=N\c3cccc(F)c3)N(c3cccc(F)c3)C2=O)c1C
2740 nM | – | CCOC(=O)c1c(C)[nH]c(/C=C2\S/C(=N\c3ccc(OC)cc3)N(c3ccc(OC)cc3)C2=O)c1C
2470 nM | – | CC(C)N1C(=O)/C(=C/c2ccc(OCCN(C)c3ccccn3)cc2)S/C1=N\O
2870 nM | 6.09 µM | CCOC(=O)c1c(C)[nH]c(/C=C2\S/C(=N\c3ccc(F)cc3)N(c3ccc(F)cc3)C2=O)c1C
